Active and inactive are the calls of the source. The calls are words filed in the database; no cut-off is given here.
Tests used:
Nucleic Acid [1] = assay: Binding affinity to salmon testes DNA at drug/DNA ratio of 0.03 by linear dichroism analysis; type: nucleic-acid assay; details: Salmonidae
Outline: (§1)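 Flow linear dichroism in 10 mM phosphate buffer pH 7.2. Samples oriented in a rotating cylindrical cuvette (0.14 cm path, 800 rpm) at several drug/DNA ratios.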

Jurkat [2] = assay: Induction of apoptosis in UV-A irradiated human Jurkat cells assessed as loss of mitochondrial membrane potential after 6 hrs by cytofluorimetric analysis; type: functional, cell-based
Outline: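 Jurkat cells 6, 12 and 24 h after UV-A (2.5 J/cm²) with compound, resuspended in HBSS with JC-1 (1 μg/ml). Green (FL1) and orange (FL2) fluorescence collected by flow cytometry, ≥10000 events; cells with monomeric JC-1 counted as collapsed potential. Mean ± SEM of three experiments.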

Nucleic Acid [3] = assay: Binding affinity to salmon testes DNA at 10 uM by fluorescence titration; type: nucleic-acid assay; details: Salmonidae
Outline: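 Fluorimetric titration of compound (10 μM) with increasing stDNA (0 to 100 μM) in 10 mM phosphate buffer pH 7.2; quenching of compound fluorescence monitored.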

MCF7 [4] = assay: Phototoxicity in 2.5 J/cm'2 UV-A irradiated human MCF7 cells assessed as cell viability after 72 hrs by MTT assay in presence of radical scavenger GSH; type: functional, cell-based
Outline: (§2)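 MCF-7 cells given compound plus scavenger in HBSS, 30 min at 37 °C, then UV-A (2.5 J/cm², 365 nm lamp). Medium replaced; viability by MTT after 72 h. Means ± SEM of at least three independent experiments.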

Jurkat [5] = assay: Induction of apoptosis in 3.75 J/cm'2 UV-A irradiated human Jurkat cells assessed as viable cells at 10 uM after 24 hrs by Annexin-V-FITC and propidium iodide based flow cytometry (reference value: 91%); type: functional; details: light or radiation study, read-out: Activity
Nucleic Acid [6] = assay: Induction of photo-induced Escherichia coli pBR322 DNA damage at drug:DNA ratio of 3:1 by agarose gel electrophoresis in presence of endonuclease III
Nucleic Acid [7] = assay: Induction of photo-induced supercoiled Escherichia coli pBR322 DNA damage at drug:DNA ratio of 1:3 by agarose gel electrophoresis in presence of mannitol; type: nucleic-acid assay
Outline: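 Supercoiled pBR322 (100 ng) in 10 mM phosphate buffer pH 7.2 irradiated with UV-A (3.75 J/cm²) at [DNA]/[drug] 1/3, with additives, under nitrogen or in deuterated buffer as stated. Aliquots then incubated at 37 °C with Fpg or Endo III. Run on 1% agarose in TAE, 80 V for 2 h, stained with ethidium bromide; Form I/II fractions from band densitometry.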

Jurkat [8] = assay: Cell cycle arrest in UV-A irradiated human Jurkat cells assessed as accumulation at Sub G1 phase at 10 uM after 24 hrs by propidium iodide based flow cytometry (reference value: 0.1 %); type: functional
Outline: (§3)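 Exponentially growing Jurkat cells (5×10^5) irradiated with UV-A (365 nm lamp, 2.5 J/cm²) in presence of compound. After 24 h: fixed in ice-cold 70% ethanol, lysed with RNAse A, stained with PI (10 µg/ml), analysed by flow cytometry. Phases calculated on living cells; subG1 is hypodiploid DNA peak.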

[9] = Drug uptake in endoplasmic reticulum of human NCTC-2544 cells at 10 uM after 2 hrs by fluorescence microphotography; type: ADME, cell-based; details: nctc-2544, 2 h
Outline: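 NCTC-2544 cells attached in Petri dishes, given compound at 10 μM for 2 h, washed with HBSS. Then 30 min with Rhodamine 123 (mitochondria), LysoTracker RED, CellMask Orange (plasma membrane) or ER-Tracker. Blue compound fluorescence overlaid on probe images by video-confocal microscopy.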

MCF7 [10] = assay: Phototoxicity in 2.5 J/cm'2 UV-A irradiated human MCF7 cells assessed as cell viability after 72 hrs by MTT assay in presence of radical scavenger DABCO; type: functional, cell-based; outline: as §2
LoVo = assay: Phototoxicity in 3.75 J/cm'2 UV-A irradiated human LoVo cells after 72 hrs by MTT assay; type: functional, cell-based; details: light or radiation study
Outline: (§4)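 Seeded at 5 × 10³ cells/well with 10% FBS: MCF-7 and NCTC-2544 in DMEM, LoVo in Ham's F12. Pre-incubated 18 h at 37 °C, 5% CO2. Compound (DMSO stock diluted in HBSS pH 7.2) was applied for 30 min at 37 °C, then UV-A irradiation (mainly 365 nm, 4.0 mW/cm²). Medium was restored for 72 h before MTT. IC50 is the mean ± SEM of three experiences.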

Jurkat [11] = assay: Phototoxicity in 2.5 J/cm'2 UV-A irradiated human Jurkat cells after 72 hrs by MTT assay; type: functional, cell-based; details: light or radiation study
Outline: (§5)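 HL-60 and Jurkat (8×10³/well, RPMI-1640) and MCF-7, LoVo, NCTC-2544 (5×10³/well; DMEM or Ham's F12) preincubated 18 h at 37 °C, 5% CO₂. Compound in DMSO diluted in HBSS pH 7.2, 30 min at 37 °C, then UV-A at 2.5 or 3.75 J/cm². Medium replaced, 72 h incubation, MTT read-out. IC50 as mean ± SEM of three experiments.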

Nucleic Acid [12] = assay: Binding affinity to salmon testes DNA at drug/DNA ratio of 0.02 by linear dichroism analysis; type: nucleic-acid assay; details: Salmonidae; outline: as §1
Jurkat [13] = assay: Cell cycle arrest in UV-A irradiated human Jurkat cells assessed as accumulation at Sub G1 phase at 5 uM after 24 hrs by propidium iodide based flow cytometry (reference value: 0.1 %); type: functional; outline: as §3
Jurkat [14] = assay: Induction of apoptosis in 3.75 J/cm'2 UV-A irradiated human Jurkat cells assessed as necrotic cells at 10 uM after 24 hrs by Annexin-V-FITC and propidium iodide based flow cytometry (reference value: 4.2 %); type: functional
MCF7 [15] = assay: Phototoxicity in 2.5 J/cm'2 UV-A irradiated human MCF7 cells assessed as cell viability after 72 hrs by MTT assay in presence of radical scavenger mannitol; type: functional, cell-based; outline: as §2
MCF7 [16] = assay: Phototoxicity in 3.75 J/cm'2 UV-A irradiated human MCF7 cells after 72 hrs by MTT assay; type: functional, cell-based; details: MCF7, light or radiation study; outline: as §4
Jurkat [17] = assay: Cell cycle arrest in UV-A irradiated human Jurkat cells assessed as accumulation at G2/M phase at 10 uM after 24 hrs by propidium iodide based flow cytometry (reference value: 10.3 %); type: functional; outline: as §3
Nucleic Acid [18] = assay: Binding affinity to salmon testes DNA at drug/DNA ratio of 0.01 by linear dichroism analysis; type: nucleic-acid assay; details: Salmonidae; outline: as §1
MCF7 [19] = assay: Phototoxicity in 2.5 J/cm'2 UV-A irradiated human MCF7 cells after 72 hrs by MTT assay; type: functional, cell-based; details: MCF7, light or radiation study; outline: as §5
Jurkat [20] = assay: Induction of apoptosis in UV-A irradiated human Jurkat cells assessed as increase in number of damaged lysosomes at 5 to 10 uM by acridine orange-based flow cytometry; type: functional, cell-based
Outline: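 Lysosomal stability in Jurkat cells 6, 12 and 24 h after UV-A (2.5 J/cm²) with compound. Cells resuspended in RPMI-1640 with 1 µM acridine orange; flow cytometry, excitation 488 nm, emission in FL3. Mean ± SEM of three experiments.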

Jurkat [21] = assay: Induction of lipid peroxidation in 3.75 J/cm'2 UV-A irradiated human Jurkat cells assessed as increase in TBARS formation after 24 hrs by thiobarbituric acid assay; type: functional, cell-based
Outline: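 Lipid peroxidation measured as MDA–thiobarbituric acid adducts, with BHT added to samples; calibrated to a 1,1,3,3-tetraethoxypropane standard curve; protein by Peterson method.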

Question: Which Activity (Nucleic Acid [1]) does the source give for `CCOC(=O)c1c2c(c(C)n1C)-c1c(cc(S(=O)(=O)c3ccccc3)c(=O)n1C)CC2` here?
Answer: inactive

Question: What about the Activity (Jurkat [2]) of the same molecule?
Answer: Active

Question: And the Activity (Nucleic Acid [3])?
Answer: inactive

Question: What about the Activity (MCF7 [4]) of the same molecule?
Answer: inactive

Question: And the viability at 10 µM (Jurkat [5])?
Answer: 45.2%

Question: And the Activity (Nucleic Acid [6])?
Answer: Active

Question: What about the Activity (Nucleic Acid [7]) of the same molecule?
Answer: inactive

Question: What about the Activity (Jurkat [8]) of the same molecule?
Answer: 43%

Question: And the Drug uptake [9]?
Answer: Active

Question: What about the Activity (MCF7 [10]) of the same molecule?
Answer: inactive

Question: What about the IC50 (LoVo) of the same molecule?
Answer: 400 nM

Question: What about the IC50 (Jurkat [11]) of the same molecule?
Answer: 1200 nM

Question: What about the Activity (Nucleic Acid [12]) of the same molecule?
Answer: inactive

Question: And the Activity (Jurkat [13])?
Answer: 10.5%

Question: What about the Activity (Jurkat [14]) of the same molecule?
Answer: 8.6%

Question: What about the Activity (MCF7 [15]) of the same molecule?
Answer: inactive

Question: And the IC50 (MCF7 [16])?
Answer: 1300 nM

Question: And the Activity (Jurkat [17])?
Answer: 5.3%

Question: And the Activity (Nucleic Acid [18])?
Answer: inactive

Question: And the IC50 (MCF7 [19])?
Answer: 1700 nM

Question: And the Activity (Jurkat [20])?
Answer: Active

Question: What about the Activity (Jurkat [21]) of the same molecule?
Answer: Dose-dependent effect

Source: ChEMBL document CHEMBL2176901, “Pyrrolo[3,4-h]quinolinones a new class of photochemotherapeutic agents” (Bioorg Med Chem, 2011)
